# Experimental data from different studies.
# Target: Cyclin-dependent kinase-like 3 (CDKL3, Homo sapiens, UniProt Q8IVW4)
Structure (SMILES),test,conditions,remaining binding [%]
CN(CCCC(F)(F)F)c1nccc(-c2cnn3ncccc23)n1,binding,1 µM,100
Cc1cc(NC(=O)c2cccc(S(F)(F)(F)(F)F)c2)cc(-n2ccn3nc(-c4cccnc4)cc23)c1,"cell-free assay, competition with immobilised ligand",1 µM,100
FC(F)(F)Oc1cccc(-c2cnc3ccc(-c4ccncc4)nn23)c1,"cell-free assay, competition with immobilised ligand",5 µM,85
CNCc1ccccc1-c1csc([C@@H](C)Nc2nc(C)nc3cc(OC)c(OC)cc23)c1,"cell-free assay, competition with immobilised ligand",1 µM,99
CNC(=O)[C@@H]1CC[C@@H](n2c(-c3ccc4cnccc4c3)nc3ccc(C(=O)NCc4cccc(C(N)=O)c4)cc32)C1,"binding, competition with immobilised ligand",1 µM,96
C[C@H]1CCN(c2nccc(-c3cnn4ncccc34)n2)C1,binding,1 µM,85
CC(C)CC(=O)N1CCc2nc(-c3ccc(Br)cc3)nc(N(C)Cc3ccccc3)c2C1,"cell-free assay, competition with immobilised ligand",0.1 µM,89
O=C(c1ccc(Nc2ncc(Cl)c(-c3cc4ccccc4s3)n2)cc1)N1CCC(N2CCCC2)CC1,"binding, competition with immobilised ligand",1 µM,47
CN(C)c1nccc(-c2cnc3ncccn23)n1,binding,1 µM,100
CN(c1ccnc(CNc2nc(Nc3ccc4c(c3)CC(=O)N4)ncc2C(F)(F)F)n1)S(C)(=O)=O,"cell-free assay, competition with immobilised ligand",1 µM,78
C=CC(=O)N1CCC(C(=O)NCC(=O)N2CCN(c3nc(-c4cnc(N)nc4C(F)F)nc(N4CCOCC4)n3)CC2)CC1,"binding, competition with immobilised ligand",1 µM,100
O=C(NCC1CCOCC1)c1n[nH]cc1NC(=O)c1c(F)cccc1F,"binding, competition with immobilised ligand",1 µM,100
N[C@@H]1CCN(c2nccc(-c3cnn4ncccc34)n2)C1,binding,1 µM,80
CN(C)CC#Cc1ccc(OCCCc2sc(N3CCc4cccc(C(=O)Nc5nc6ccccc6s5)c4C3)nc2C(=O)O)c(F)c1,"cell-free assay, competition with immobilised ligand",1 µM,100
O=C(NCCCN1CCOCC1)c1ccc(Nc2nccc(-c3cc4ccccc4s3)n2)cc1,"binding, competition with immobilised ligand",1 µM,89
CCN1CCN(Cc2ccc(C(=O)Nc3ccc(C)c(Oc4ccc5c(c4)CC(=O)N5)c3)cc2C(F)(F)F)CC1,"binding, competition with immobilised ligand",1 µM,86
Nc1ncc2c(n1)-c1c([nH]c3ccc(C#CC4CC4)cc13)CCCC2,"binding, competition with immobilised ligand",1 µM,83
O=C(NCCCN1CCOCC1)c1ccc(Nc2ncc(Cl)c(-c3ccc(Cl)s3)n2)cc1,"binding, competition with immobilised ligand",1 µM,86
CO[C@@H](C)c1c(Nc2ccc([C@H](N(C)C(=O)C3CCS(=O)(=O)CC3)C(F)(F)F)cc2)cnc2cc(Cl)nn12,"cell-free assay, competition with immobilised ligand",1 µM,73
F[C@@H]1CCN(c2nccc(-c3cnn4ncccc34)n2)C1,binding,1 µM,100
